Screens from PubChem BioAssay.
Compounds with a hit are over-represented: about 8.9% of the library has one in this group of screens.
MT stabilize HCS: microtubule stabilization, imaging screen | AID 2205 | HeLa tubulin immunostaining HCS, 24 h; share of cells brighter than vehicle mean+2SD | 0.83% of 200,000 active | % tubulin-high responders, % at 10 µM;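 active = plate Z-score above 3 for both tubulin-high and condensed-nucleus cell shares, with cell loss under 80%, at 10 µM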;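 also: anti alpha tubulin signal scored within the nucleus-defined area of each cell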
Dynein transport: blocks dynein driven cargo transport along microtubules | 3617.4 mouse cells, GR-EGFP nuclear translocation imaging; test concentration mostly 20 µM; stimulated with dexamethasone, 1 µM; active compounds read low | AID 1381 | z-score, hits read low | 0.47% of 220,000 active;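 active = plate z-score of nuclear minus cytoplasmic receptor signal below a set negative limit, without overly bright fluorescence or cell loss, cut at about -3.5 in these data, passing the limit was not always enough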;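 also: z-score of nuclear minus cytoplasmic ring GR-EGFP intensity difference per well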
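Buffer or medium: tet-free medium with charcoal-stripped serum / Also added: dexamethasone agonist, 1.0 µM final, for 30 min / Timing: induction 48 h, compound 1 h, agonist 30 min / Measured by: high-content fluorescence imaging after fixation / Read-out: nuclear-to-cytoplasmic GR-EGFP distribution per well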
HSV replic up: increases HSV replication in cells. 0.005% of 220,000 active. AID 1956. maximum fold increase. HSV replication augmentation in cells, fold increase; in the data active = maximum fold increase above about 1.5; inconclusive = no clear call, values can overlap the other calls; tested in PC3 cells
Lmaj promast: Leishmania major promastigote growth inhibition; Leishmania major promastigotes, resazurin fluorescence viability; AID 1063; inhibition, % at 10 µM; 9% of 200,000 active; in the data active = inhibition above about 50%;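 also: promastigotes grown with compound for 44 hours at 28 °C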
b-catenin transl: modulators of beta-catenin nuclear translocation; HeLa beta-catenin nuclear translocation, immunofluorescence imaging; nuclear translocation activity, % at 5 µM; 0.3% of 190,000 active;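 active = nuclear translocation activity above 50% at 5 µM, with a well cell count of 50 or more; inconclusive = wells under 50 cells across six images, flagged as toxic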;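 also: per-cell ratio of nuclear to cytoplasmic median beta-catenin stain intensity; plate controls were DMSO negative control for no effect and GSK-3 inhibitor IX positive control for full effect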
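Test system: human HeLa cells, endogenous beta-catenin. Times: 24 h compound exposure, 37°C. Measured by: beta-catenin immunofluorescence imaging with DAPI.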
* hit, by the source's call; i = inactive; ? = inconclusive; · = not tested or not shown.

SMILES | MT stabilize HCS | Dynein transport | HSV replic up | Lmaj promast | b-catenin transl
CCOc1ccc2c(c1)OC(c1ccccc1)(C(F)(F)F)NC2=O (stereo unspecified) | 3 | -0.064 | i | -2 | -1
COc1cc(/C=C/C(=O)NCC(=O)N2CCC(N(C)CCN3CCOCC3)CC2)ccc1OC(C)C | 2 | 0.32 | i | -4 | -1
Cc1ccc(NC(=O)OCCN2CCN(Cc3ccccc3)CCC2=O)cc1 | 4 | 0.61 | i | 74* | ·
Cc1cccc(CNc2ccc(C(CC(N)=O)NC(=O)c3ccccc3)cc2[N+](=O)[O-])c1 (stereo unspecified) | · | 0.57 | i | · | -1
Cc1cccc(N2CCN(C(c3ccncc3)c3nnnn3C(C)(C)C)CC2)c1C (stereo unspecified) | 5 | -0.37 | i | 87* | -2
CCNC(=S)Nc1cc(OCC)c(NC(=O)c2ccco2)cc1OCC | 3 | 0.22 | i | 51* | 1
Cc1sc(NC(=O)C2CCCCC2C(=O)O)c(C(N)=O)c1C (stereo unspecified) | 1 | 0.66 | i | -5 | 0
N#Cc1nc(-c2cccc3ccccc23)oc1NCCN1CCCCC1 | 2 | -0.37 | i | 100* | 3
COc1ccc(-c2nn(-c3ccccc3)cc2/C=N/NC(=O)c2cccc(S(=O)(=O)Nc3ccccc3OC)c2)cc1 | 3 | 1.4 | i | 52* | 0
Cc1ccc(-c2nc(N3CCOCC3)sc2C(=O)N2CCOCC2)cc1 | 4 | -0.81 | i | -11 | -6
O=C(CSc1cccs1)Nc1cccc2ccccc12 | 2 | 0.15 | i | 64* | -2
CCN(CC)CCNc1ccc(CO)c2sc3ccccc3c(=O)c12 | 2 | -0.41 | i | 100* | -3
CC(C)c1ccc(C2C3=C(CC(C)(C)CC3=O)NC3=C2C(=O)c2ccccc23)cc1 (stereo unspecified) | 5 | -1.2 | i | 89* | 2
CCCC(=O)NC(c1ccc(OC)c(OC)c1)c1cc(Cl)c2cccnc2c1O (stereo unspecified) | 2 | -0.98 | i | 99* | 0
CCOC(=O)C(C)Oc1cccc2c(=O)n(CC(=O)Nc3ccc4c(c3)OCCO4)ccc12 (stereo unspecified) | 6 | -0.34 | i | -9 | -1
COc1ccc(OCC(=O)Nc2ccc3c(c2)nc(CCN2CCOCC2)n3C)cc1 | 7 | 0.012 | i | 52* | -2
S=C(NCCCN1CCOCC1)Nc1ccc(Cl)c(Cl)c1 | 3 | -0.31 | i | 95* | -2
O=C1CCC(CCC(=O)N2CCCC(C(=O)c3ccc4c5c(cccc35)CC4)C2)=NN1 (stereo unspecified) | 4 | 0.75 | i | 9 | -1
O=C(Sc1nnnn1C1CCCCC1)c1cccs1 | 3 | -1.4 | i | -5 | ·
Cc1cc(C)nc(NC(=O)c2cc([N+](=O)[O-])cc([N+](=O)[O-])c2)n1 | 7 | -0.48 | i | 59* | -1
NC(=S)NNC(=O)c1cccc(Cl)c1 | · | 0.74 | i | · | -1
c1ccc(CCNc2nc(-c3ccccn3)cs2)cc1 | 1 | -1.3 | i | 100* | -1
Cc1ccc(N2C(=O)C3C4C=CC(CNC(=S)Nc5ccc(Cl)cc5)(O4)C3C2=O)cc1 (stereo unspecified) | 3 | 0.61 | i | 83* | 0
Cc1ccccc1Nc1c(-c2ccncc2)nc2ccc(Cl)cn12 | 2 | -0.16 | i | 75* | -4
O=C(c1cccc(F)c1)N1CCN(CC2CC3C=CC2C3)CC1 (stereo unspecified) | 6 | -0.91 | i | 85* | -14
SMILES | MT stabilize HCS | Dynein transport | HSV replic up | Lmaj promast | b-catenin transl
O=Cc1cn(CC(=O)N2CCCCC2)c2ccccc12 | 3 | -0.62 | · | -4 | -1
O=C(OCC(=O)N1CCN(Cc2ccccc2)CC1)c1ccc(Cl)cc1 | 1 | 0.51 | i | 57* | -3
COc1cccc(NC(=O)NC2CCN(Cc3nnnn3Cc3ccc(F)cc3)CC2)c1 | 4 | -0.66 | i | -10 | -2
O=C(CCSCCC(=O)NCc1ccc(F)cc1)NCc1ccc(F)cc1 | 2 | 0.12 | i | -6 | -7
COc1cc2c(cc1OC)C(c1ccccc1)N(C(=O)CCl)CC2 (stereo unspecified) | 2 | -3.2 | i | 99* | -2
Cc1ccc(C(=O)CSC2=C(C#N)C(c3ccco3)C3=C(CCCC3=O)N2)cc1 (stereo unspecified) | 20* | -0.52 | i | 26 | 130*
COc1ccc(OC)c(Nc2cc(C)nc3nc(C)nn23)c1 | 16* | -0.55 | i | -4 | 8
CCc1nnc(NC(=O)C(NC(=O)c2ccccc2Cl)C(C)C)s1 (stereo unspecified) | 4 | 0.48 | i | 6 | -1
Cc1cccc(-n2c(-c3cccc([N+](=O)[O-])c3)nc3nc4ccccc4nc32)c1 | 4 | 0.11 | i | -5 | -1
NS(=O)(=O)c1cccc(NC(=O)c2cccnc2Oc2ccccc2)c1 | · | 0.55 | i | · | -3
Cc1cc(C)c(S(=O)(=O)c2ccccc2C)c(Oc2ccccc2)n1 | 2 | 1.2 | i | 18 | 1
Cc1ccc(N2C(=O)C3C4C=CC(CNC(=S)Nc5cccc(Cl)c5)(O4)C3C2=O)cc1 (stereo unspecified) | 2 | -0.46 | i | 79* | -2
O=C(NCc1cn(-c2ccccc2)nc1-c1ccccc1)c1cccc([N+](=O)[O-])c1 | 6 | 1.1 | i | 25 | 0
Cn1c(NCc2ccco2)nc2c1c(=O)n(Cc1ccc(Cl)c(Cl)c1)c(=O)n2C | 3 | 0.11 | i | 16 | -6
Cc1ccc(-c2nnc3sc(-c4ccc5c(c4)OCCO5)nn23)cc1 | 5 | 0.18 | · | -6 | ·
Fc1ccc(C2c3cccn3CCN2C(=S)Nc2cccc(F)c2)cc1 (stereo unspecified) | 3 | 0.22 | i | 21 | -3
O=C(NC1CCCc2ccccc21)C1CCN(c2nnc(-n3cccc3)s2)CC1 (stereo unspecified) | 5 | 0.53 | i | -3 | 0
Cc1ccn2c(C(=O)N/N=C\c3cccs3)c(C)nc2c1 | 3 | -0.1 | i | 8 | -1
CCOC(=O)/C=c1\s/c(=C\c2ccc(C(=O)OC)cc2)c(=O)n1CC(=O)Nc1ccccc1 | 4 | 0.98 | i | -5 | 0
COc1ccc(C(=S)N2CCN(c3cccc(Cl)c3)CC2)c(OC)c1 | 18* | -0.38 | i | -6 | 107*
COCCNC(=O)/C(C#N)=C/c1cccc(NC(=O)c2ccccc2Cl)c1 | 2 | -1.6 | i | 30 | 0
Cc1c(Cl)cccc1NC(=S)/C(=C(\[O-])c1ccc(Cl)s1)[n+]1ccccc1 | 3 | -0.18 | i | 64* | -2
CC1=C(C(=O)OCc2ccc3c(c2)OCO3)C(c2ccccc2OCc2ccccc2)NC(=O)N1 (stereo unspecified) | 1 | -0.25 | i | 99* | -5
Cc1cc2c(C)nc(-c3ccccc3)nc2o1 | 5 | 1.1 | i | -2 | ·
O=S(=O)(Oc1ccccc1/C=N/n1cnnc1)c1ccccc1 | 3 | -0.071 | i | 1 | 0
CN(C)c1ccc(/C=C2\C(=O)N(c3ccc([N+](=O)[O-])cc3)N=C2N2CCOCC2)cc1 | 4 | -0.23 | · | 80* | ·
